Results published in ChEMBL document CHEMBL1125226, “Antineoplastic activity of didemnin congeners: nordidemnin and modified chain analogues” (1991).

Legend:
Format in all cases: functional, Mus musculus
P388 = assay: Antitumor activity (T/C) was evaluated from the median survival time of treated mice (T) over that of control mice (C) at a dose of 0.12 mg/kg/day
In short: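 CDF1 female mice (BALB/c ♀ × DBA/2 ♂) given 10⁶ P388 cells ip on day 0. Drug in 2% methanol given ip on days 1, 5 and 9, 10 mice per group and more controls. Toxicity is survivors on day 5, with weight change between days 1 and 5. Mortality followed 30 days. T/C% is treated over control median survival (NCI method), significant at ≥125%.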

B16 [1] = assay: Antitumor activity against B16 melanoma from B6 D2 F1 female mice(T/C) as median survival time of treated mice (T) over that of control mice (C) at a dose of 0.06 mg/kg/day (repeated ip injections, day 1-9); conditions: route intraperitoneal
In short: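 B16 melanoma homogenate (1 g tumor in 9 mL 0.9% saline), 0.5 mL implanted ip on day 0 in B6D2F1 female mice (C57BL/6 ♀ × DBA/2 ♂). Treatment ip once daily from day 1 to day 9. Toxicity scored as survivors on day 5. Median survival recorded and T/C computed as treated/control median survival, ≥125% significant.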

B16 [2] = assay: Antitumor activity against B16 melanoma from B6 D2 F1 female mice as average weight change of animals between day 1 and day 5 after tumor implementation at a dose of 0.03 mg/kg/day (repeated ip injections, day 1-9); conditions: route intraperitoneal
In short: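 B6D2F1 female mice (C57BL/6 × DBA/2) were implanted ip on day 0 with 0.5 mL of B16 suspension (1 g tumor homogenized in 9 mL 0.9% saline). Ip treatment was given once daily, day 1 to day 9. Body weight was recorded on days 1 and 5 after implantation, and the mean change per group was reported.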

B16 [3] = assay: Antitumor activity against B16 melanoma from B6 D2 F1 female mice evaluated as average weight change of animals between day 1 and day 5 after tumor implementation at a dose of 0.03 mg/kg/day
In short: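 B16 melanoma in B6D2F1 female mice: 0.5 mL of tumor homogenate (1 g in 9 mL 0.9% saline) was given ip on day 0. Ip dosing was on days 1, 5 and 9. The readout was the average body weight change between day 1 and day 5 after tumor implantation.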

B16 [4] = assay: Antitumor activity against B16 melanoma from B6 D2 F1 female mice evaluated as the number of survivors on day 5 at a dose of 0.50 mg/kg/day
In short: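 B6D2F1 female mice (C57BL/6 ♀ × DBA/2 ♂) implanted ip on day 0 with 0.5 mL of B16 tumor suspension (1 g homogenized in 9 mL 0.9% saline). Dosing ip on days 1, 5 and 9. Day-5 survivors give toxicity. Median survival of treated vs control mice gives T/C%, with ≥125% significant.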

SMILES: COc1ccc(C[C@H]2C(=O)O[C@H](C)[C@H](NC(=O)[C@@H](CC(C)C)N(C)C(=O)C3CCCN3C(=O)[C@@H](C)O)C(=O)NC(C(C)C)[C@H](O)CC(=O)O[C@@H](C(C)C)C(=O)[C@H](C)C(=O)N[C@@H](CC(C)C)C(=O)N3CCC[C@H]3C(=O)N2C)cc1 (stereo not given in full) [NORDIDEMNIN]
- T/C (P388): 133%
- T/C (B16 [1]): 146%
- Body weight change (B16 [2]): -0.1 g
- Body weight change (B16 [3]): 0 g
- Toxicity (B16 [4]): 1
